From ChEMBL document CHEMBL1765003, “Discovery of (1S,2R,3R)-2,3-dimethyl-2-phenyl-1-sulfamidocyclopropanecarboxylates: novel and highly selective aggrecanase inhibitors” (J Med Chem, 2011)

Assays:
[1] = biological target: Disintegrin and metalloproteinase domain-containing protein 17 (Homo sapiens, UniProt P78536); experiment: Inhibition of human recombinant TACE after 60 mins by fluorescence plate reader
Outline: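 rh-TACE at 80 ng/mL with 10 μM MCA-Pro-Leu-Ala-Gln-Ala-Val-Dpa-Arg-Ser-Ser-Ser-Arg-NH₂, in 100 mM Tris-HCl pH 7.5, 150 mM NaCl, 10 mM CaCl₂, 0.05% Brij-35. Inhibitor preincubated for 15 min at 25 °C. Fluorescence (ex 325/em 405 nm) read at 60 min. IC50 from three linear-range points; mean of ≥2.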

Interstitial collagenase = biological target: T1, Interstitial collagenase (Homo sapiens, UniProt P03956); experiment: Inhibition of human recombinant MMP1 after 60 mins by fluorescence plate reader
T1 sequence (P03956 whole entry): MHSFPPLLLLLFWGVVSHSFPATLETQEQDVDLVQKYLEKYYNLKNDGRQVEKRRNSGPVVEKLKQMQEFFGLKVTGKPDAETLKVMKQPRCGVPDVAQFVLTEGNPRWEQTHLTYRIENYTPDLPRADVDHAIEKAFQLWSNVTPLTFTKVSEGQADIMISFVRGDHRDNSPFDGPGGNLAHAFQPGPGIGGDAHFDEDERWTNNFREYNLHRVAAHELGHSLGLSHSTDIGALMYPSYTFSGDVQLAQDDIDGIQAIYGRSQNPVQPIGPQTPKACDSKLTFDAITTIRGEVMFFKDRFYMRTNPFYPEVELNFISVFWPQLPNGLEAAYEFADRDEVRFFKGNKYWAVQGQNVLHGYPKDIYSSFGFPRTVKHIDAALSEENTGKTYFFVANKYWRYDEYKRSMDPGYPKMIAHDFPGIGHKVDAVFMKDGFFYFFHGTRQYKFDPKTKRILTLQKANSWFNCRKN
Outline: (§1)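 Recombinant human enzyme at 20 ng/mL with 10 μM MOCAc-Lys-Pro-Leu-Gly-Leu-A2pr(Dnp)-Ala-Arg-NH₂, in 100 mM Tris-HCl pH 7.5, 150 mM NaCl, 10 mM CaCl₂, 0.05% Brij-35. Enzyme pretreated with inhibitor for 15 min at 25 °C, then substrate added. Fluorescence (ex 325, em 405 nm) read at 60 min. IC50 taken from three points in the linear range; mean of ≥2 determinations.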

[2] = biological target: Matrix metalloproteinase-14 (Homo sapiens, UniProt P50281); experiment: Inhibition of human recombinant MMP14 after 60 mins by fluorescence plate reader; outline: as §1
[3] = biological target: T2, A disintegrin and metalloproteinase with thrombospondin motifs 5 (Homo sapiens, UniProt Q9UNA0); experiment: Inhibition of human recombinant aggrecanase 2 after 150 mins by fluorescence plate reader
T2 sequence (Q9UNA0 whole entry): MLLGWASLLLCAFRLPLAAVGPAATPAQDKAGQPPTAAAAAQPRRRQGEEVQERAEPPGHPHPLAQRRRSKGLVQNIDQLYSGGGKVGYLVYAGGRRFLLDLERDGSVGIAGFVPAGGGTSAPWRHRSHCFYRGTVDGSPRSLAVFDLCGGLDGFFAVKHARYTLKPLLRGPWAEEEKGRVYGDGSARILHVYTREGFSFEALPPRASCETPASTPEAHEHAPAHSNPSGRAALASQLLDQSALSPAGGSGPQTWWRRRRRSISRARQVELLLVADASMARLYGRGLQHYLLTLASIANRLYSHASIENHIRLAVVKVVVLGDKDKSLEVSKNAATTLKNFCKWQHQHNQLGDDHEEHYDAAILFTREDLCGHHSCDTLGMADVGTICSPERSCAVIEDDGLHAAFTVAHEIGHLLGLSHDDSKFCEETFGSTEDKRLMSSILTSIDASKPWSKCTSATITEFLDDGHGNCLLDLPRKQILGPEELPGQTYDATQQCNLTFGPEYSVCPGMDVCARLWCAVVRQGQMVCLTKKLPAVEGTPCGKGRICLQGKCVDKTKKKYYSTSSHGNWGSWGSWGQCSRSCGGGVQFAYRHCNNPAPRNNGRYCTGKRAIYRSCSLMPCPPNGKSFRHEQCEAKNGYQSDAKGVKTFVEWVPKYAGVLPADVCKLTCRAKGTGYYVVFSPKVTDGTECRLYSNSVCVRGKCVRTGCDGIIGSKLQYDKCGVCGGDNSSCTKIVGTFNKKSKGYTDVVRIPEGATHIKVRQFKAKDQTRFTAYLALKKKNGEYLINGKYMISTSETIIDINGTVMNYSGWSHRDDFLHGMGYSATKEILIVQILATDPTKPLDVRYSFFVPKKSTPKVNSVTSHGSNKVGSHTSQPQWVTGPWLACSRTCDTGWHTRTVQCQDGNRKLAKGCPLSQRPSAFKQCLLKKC

Chain of Disintegrin and metalloproteinase domain-containing protein 17 (P78536 whole entry, the tested form may be a part): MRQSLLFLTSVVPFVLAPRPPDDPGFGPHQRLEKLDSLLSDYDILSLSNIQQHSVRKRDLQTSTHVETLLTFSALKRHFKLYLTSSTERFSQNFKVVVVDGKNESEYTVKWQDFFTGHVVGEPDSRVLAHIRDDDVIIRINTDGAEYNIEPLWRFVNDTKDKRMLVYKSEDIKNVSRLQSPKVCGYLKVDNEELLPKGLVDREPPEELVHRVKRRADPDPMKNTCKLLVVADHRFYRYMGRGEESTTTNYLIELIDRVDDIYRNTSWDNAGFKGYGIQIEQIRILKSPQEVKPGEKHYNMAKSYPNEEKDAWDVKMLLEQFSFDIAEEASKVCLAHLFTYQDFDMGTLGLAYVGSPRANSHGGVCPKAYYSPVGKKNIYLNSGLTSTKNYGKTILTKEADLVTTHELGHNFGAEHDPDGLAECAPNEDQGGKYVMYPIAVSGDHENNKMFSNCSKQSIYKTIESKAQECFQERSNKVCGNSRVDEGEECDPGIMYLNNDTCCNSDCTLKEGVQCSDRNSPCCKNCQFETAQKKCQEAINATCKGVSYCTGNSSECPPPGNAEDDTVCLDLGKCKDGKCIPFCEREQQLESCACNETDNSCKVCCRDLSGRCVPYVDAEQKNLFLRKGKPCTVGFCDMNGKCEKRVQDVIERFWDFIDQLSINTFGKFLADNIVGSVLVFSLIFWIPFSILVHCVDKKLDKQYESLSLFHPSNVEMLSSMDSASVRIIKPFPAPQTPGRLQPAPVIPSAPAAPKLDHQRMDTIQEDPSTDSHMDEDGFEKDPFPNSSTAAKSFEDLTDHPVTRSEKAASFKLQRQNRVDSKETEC

SMILES | IC50 [1] | IC50 (Interstitial collagenase) | IC50 [2] | IC50 [3]
C[C@@H]1[C@H](c2ccccc2)[C@]1(NS(=O)(=O)c1cc2[nH]c3ccc(F)cc3c2s1)C(=O)O | 1900 nM | 1300 nM | 25 nM | 10 nM
C[C@@H]1[C@](C)(c2ccccc2)[C@]1(NS(=O)(=O)N1CCc2c(nn3cc(F)ccc23)C1)C(=O)O | > 10000 nM | > 10000 nM | 2100 nM | 10 nM
C[C@@H]1[C@H](c2ccccc2)[C@]1(NS(=O)(=O)c1cc2[nH]c3cc(Cl)ccc3c2s1)C(=O)O | 3800 nM | 1000 nM | 17 nM | 2.9 nM
Cc1cc(S(=O)(=O)N[C@@]2(C(=O)O)[C@H](C)[C@@H]2c2ccccc2)sc1-n1cc(Cl)cn1 | – | – | – | > 1000 nM
Cc1cnn(-c2ccc(S(=O)(=O)N[C@@]3(C(=O)O)[C@H](C)[C@@H]3c3ccccc3)s2)c1 | > 10000 nM | < 300 nM | 1.2 nM | 19 nM
CCC1CN(S(=O)(=O)N[C@@]2(C(=O)O)[C@H](C)[C@@H]2c2ccccc2)CCN1c1ccc(Cl)cc1 (mixture of isomers) | – | – | > 10000 nM | 410 nM
C[C@@H]1[C@H](c2ccccc2)[C@]1(NS(=O)(=O)c1cc2nn3cc(Cl)ccc3c2s1)C(=O)O | > 10000 nM | 1300 nM | 100 nM | 29 nM
C[C@@H]1[C@H](c2ccccc2)[C@]1(NS(=O)(=O)c1ccc(-c2ccc(Cl)cc2)s1)C(=O)O | 2700 nM | 4000 nM | 19 nM | –
C[C@@H]1CN(S(=O)(=O)N[C@@]2(C(=O)O)[C@H](C)[C@@H]2c2ccccc2)CCN1c1ccc(C2CC2)cc1 | – | > 10000 nM | 1400 nM | 270 nM
C[C@@H]1[C@H](c2ccccc2)[C@]1(NS(=O)(=O)N1CCN(c2ccc(Cl)cc2)C(CO)C1)C(=O)O (mixture of isomers) | – | – | 6100 nM | 230 nM

The remaining lines, values ahead:

IC50 [1] | IC50 (Interstitial collagenase) | IC50 [2] | IC50 [3] | SMILES
> 10000 nM | > 10000 nM | 450 nM | 87 nM | C[C@@H]1[C@H](c2ccccc2)[C@]1(NS(=O)(=O)N1CCN(c2ccc(Cl)cc2)CC1)C(=O)O
> 10000 nM | > 10000 nM | 240 nM | 100 nM | C[C@@H]1[C@H](c2ccccc2)[C@]1(NS(=O)(=O)N1CCn2c(nc3ccc(F)cc32)C1)C(=O)O
> 10000 nM | 2300 nM | 98 nM | 38 nM | C[C@@H]1[C@H](c2ccccc2)[C@]1(NS(=O)(=O)N1CCc2c([nH]c3cc(F)ccc23)C1)C(=O)O
> 10000 nM | > 10000 nM | 900 nM | 320 nM | Cc1ccc2c(c1)nc1n2CCN(S(=O)(=O)N[C@@]2(C(=O)O)[C@H](C)[C@@H]2c2ccccc2)C1
> 10000 nM | > 10000 nM | 2300 nM | 110 nM | C[C@@H]1[C@H](c2ccccc2)[C@]1(NS(=O)(=O)N1CCn2c(cc3cc(Cl)sc32)C1)C(=O)O
> 10000 nM | > 10000 nM | 6000 nM | 33 nM | C[C@@H]1CN(S(=O)(=O)N[C@@]2(C(=O)O)[C@H](C)[C@@H]2c2ccccc2)CCN1c1ccc(C#N)s1
> 10000 nM | > 10000 nM | 2200 nM | 92 nM | C[C@@H]1[C@H](c2ccccc2)[C@]1(NS(=O)(=O)N1CCn2c(nc3ccccc32)C1)C(=O)O
> 10000 nM | > 10000 nM | 300 nM | 62 nM | C[C@@H]1[C@H](c2ccccc2)[C@]1(NS(=O)(=O)N1CC=C(c2ccc(Cl)cc2)CC1)C(=O)O
– | – | 2900 nM | 330 nM | C[C@@H]1[C@H](c2ccccc2)[C@]1(NS(=O)(=O)N1CCN(c2ccc(Cl)cc2)C(C)(C)C1)C(=O)O
> 10000 nM | > 10000 nM | 610 nM | 60 nM | C[C@@H]1[C@H](c2ccccc2)[C@]1(NS(=O)(=O)N1CCn2c(nc3cc(Cl)ccc32)C1)C(=O)O
> 10000 nM | > 10000 nM | 420 nM | 39 nM | C[C@@H]1[C@H](c2ccccc2)[C@]1(NS(=O)(=O)N1CCn2c(cc3cc(Cl)ccc32)C1)C(=O)O
